Reference: ChEMBL document CHEMBL4818995, “Dual nicotinamide phosphoribosyltransferase and epidermal growth factor receptor inhibitors for the treatment of cancer” (Eur J Med Chem, 2021)

What was measured:
[1] = target: Epidermal growth factor receptor (Homo sapiens, UniProt P00533, L861Q); assay: Inhibition of N-terminal GST-tagged human recombinant EGFR L861Q mutant (668 to 1210 residues) expressed in baculovirus expression system by Z'-LYTE kinase assay
[2] = target: Epidermal growth factor receptor (Homo sapiens, UniProt P00533, T790M); assay: Inhibition of N-terminal GST-tagged human recombinant EGFR T790M mutant (668 to 1210 residues) expressed in baculovirus expression system by Z'-LYTE kinase assay
Epidermal growth factor receptor (Homo sapiens, UniProt P00533, T790M), sequence (P00533 25-1210 T790M limits assumed): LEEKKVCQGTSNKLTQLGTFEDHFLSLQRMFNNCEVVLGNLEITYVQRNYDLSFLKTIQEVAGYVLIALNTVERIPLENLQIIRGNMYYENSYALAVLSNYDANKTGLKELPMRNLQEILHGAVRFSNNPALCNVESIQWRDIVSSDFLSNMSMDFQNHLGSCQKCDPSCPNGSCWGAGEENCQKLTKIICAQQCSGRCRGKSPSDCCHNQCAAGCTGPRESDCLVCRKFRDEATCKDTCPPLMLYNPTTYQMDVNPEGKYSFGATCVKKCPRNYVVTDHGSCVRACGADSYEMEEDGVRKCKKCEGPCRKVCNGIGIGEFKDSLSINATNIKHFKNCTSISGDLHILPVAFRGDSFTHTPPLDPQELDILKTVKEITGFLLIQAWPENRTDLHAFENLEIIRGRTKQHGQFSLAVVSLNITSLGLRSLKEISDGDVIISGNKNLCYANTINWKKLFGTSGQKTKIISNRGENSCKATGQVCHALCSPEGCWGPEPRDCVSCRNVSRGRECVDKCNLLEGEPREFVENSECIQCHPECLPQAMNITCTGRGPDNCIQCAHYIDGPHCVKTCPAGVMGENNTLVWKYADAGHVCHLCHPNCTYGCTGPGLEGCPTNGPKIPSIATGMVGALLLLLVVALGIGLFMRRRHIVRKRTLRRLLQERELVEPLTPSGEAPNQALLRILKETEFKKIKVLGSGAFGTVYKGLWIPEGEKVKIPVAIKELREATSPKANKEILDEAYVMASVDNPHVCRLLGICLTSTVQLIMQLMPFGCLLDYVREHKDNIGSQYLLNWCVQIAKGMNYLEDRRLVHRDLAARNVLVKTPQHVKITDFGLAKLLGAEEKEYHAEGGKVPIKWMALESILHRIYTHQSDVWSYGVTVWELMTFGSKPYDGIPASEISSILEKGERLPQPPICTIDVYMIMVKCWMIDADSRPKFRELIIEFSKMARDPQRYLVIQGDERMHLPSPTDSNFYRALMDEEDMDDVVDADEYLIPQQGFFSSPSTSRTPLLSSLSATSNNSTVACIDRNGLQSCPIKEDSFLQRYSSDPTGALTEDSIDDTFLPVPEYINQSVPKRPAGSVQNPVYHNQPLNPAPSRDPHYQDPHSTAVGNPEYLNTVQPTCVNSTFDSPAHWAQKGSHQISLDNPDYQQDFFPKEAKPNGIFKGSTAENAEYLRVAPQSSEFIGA

MCF7 = assay: Antiproliferative activity against human MCF-7 cells assessed as inhibition of cell growth after 72 hrs by CCK8 assay; details: MCF7, 72 h
Huh-7 = assay: Antiproliferative activity against human Huh-7 cells assessed as inhibition of cell growth after 72 hrs by CCK8 assay; assay type: functional, cell-based
Method in brief: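 Cells kept in RPMI or DMEM with 10% FBS and 1% penicillin/streptomycin, 37 °C, 5% CO2. Plated at 400-800 cells/well, treated with a range of test concentrations or vehicle for 72 h. CCK8 reagent added, absorbance read at 450 nm.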

[3] = target: Epidermal growth factor receptor (Homo sapiens, UniProt P00533); assay: Inhibition of N-terminal GST-tagged human recombinant EGFR cytoplasmic domain (668 to 1210 residues) expressed in baculovirus expression system by Z'-LYTE kinase assay
Epidermal growth factor receptor (Homo sapiens, UniProt P00533), sequence (P00533 whole entry, the tested form may be a part): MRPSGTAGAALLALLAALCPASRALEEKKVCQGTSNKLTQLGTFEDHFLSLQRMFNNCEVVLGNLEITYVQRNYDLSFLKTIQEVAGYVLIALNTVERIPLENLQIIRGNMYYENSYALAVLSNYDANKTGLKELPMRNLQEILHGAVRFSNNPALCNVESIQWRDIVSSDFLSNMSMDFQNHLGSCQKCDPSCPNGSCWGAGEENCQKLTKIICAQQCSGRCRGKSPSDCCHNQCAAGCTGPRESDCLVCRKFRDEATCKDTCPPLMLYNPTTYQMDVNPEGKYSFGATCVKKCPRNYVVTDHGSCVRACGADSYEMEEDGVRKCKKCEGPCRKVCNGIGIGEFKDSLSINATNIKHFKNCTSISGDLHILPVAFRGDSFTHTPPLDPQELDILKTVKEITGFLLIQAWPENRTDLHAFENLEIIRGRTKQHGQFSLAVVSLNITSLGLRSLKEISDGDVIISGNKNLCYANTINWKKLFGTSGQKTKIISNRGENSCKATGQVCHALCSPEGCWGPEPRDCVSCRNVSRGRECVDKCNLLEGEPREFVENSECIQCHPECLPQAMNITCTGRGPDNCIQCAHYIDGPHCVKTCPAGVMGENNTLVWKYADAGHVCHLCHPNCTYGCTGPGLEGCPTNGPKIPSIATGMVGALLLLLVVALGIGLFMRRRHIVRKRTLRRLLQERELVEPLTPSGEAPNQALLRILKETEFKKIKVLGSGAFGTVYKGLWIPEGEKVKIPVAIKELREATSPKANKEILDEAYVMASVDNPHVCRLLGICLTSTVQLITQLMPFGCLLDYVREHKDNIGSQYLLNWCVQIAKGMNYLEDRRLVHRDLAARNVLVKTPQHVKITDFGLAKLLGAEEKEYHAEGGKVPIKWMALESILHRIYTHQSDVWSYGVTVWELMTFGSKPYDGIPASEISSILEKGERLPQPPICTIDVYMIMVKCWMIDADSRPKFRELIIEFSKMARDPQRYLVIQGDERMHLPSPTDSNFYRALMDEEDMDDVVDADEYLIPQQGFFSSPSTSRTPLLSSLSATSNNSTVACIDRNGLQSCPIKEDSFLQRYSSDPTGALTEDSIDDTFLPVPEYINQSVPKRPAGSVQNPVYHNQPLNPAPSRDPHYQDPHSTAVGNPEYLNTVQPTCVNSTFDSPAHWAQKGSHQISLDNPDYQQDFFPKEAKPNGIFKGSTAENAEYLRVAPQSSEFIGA

K562 = assay: Antiproliferative activity against human K562 cells assessed as inhibition of cell growth after 72 hrs by CCK8 assay; details: K562, 72 h
[4] = target: Epidermal growth factor receptor (Homo sapiens, UniProt P00533, L858R); assay: Inhibition of N-terminal GST-tagged human recombinant EGFR L858R mutant (668 to 1210 residues) expressed in baculovirus expression system by Z'-LYTE kinase assay
Epidermal growth factor receptor (Homo sapiens, UniProt P00533, L858R), sequence (P00533 25-1210 L858R limits assumed): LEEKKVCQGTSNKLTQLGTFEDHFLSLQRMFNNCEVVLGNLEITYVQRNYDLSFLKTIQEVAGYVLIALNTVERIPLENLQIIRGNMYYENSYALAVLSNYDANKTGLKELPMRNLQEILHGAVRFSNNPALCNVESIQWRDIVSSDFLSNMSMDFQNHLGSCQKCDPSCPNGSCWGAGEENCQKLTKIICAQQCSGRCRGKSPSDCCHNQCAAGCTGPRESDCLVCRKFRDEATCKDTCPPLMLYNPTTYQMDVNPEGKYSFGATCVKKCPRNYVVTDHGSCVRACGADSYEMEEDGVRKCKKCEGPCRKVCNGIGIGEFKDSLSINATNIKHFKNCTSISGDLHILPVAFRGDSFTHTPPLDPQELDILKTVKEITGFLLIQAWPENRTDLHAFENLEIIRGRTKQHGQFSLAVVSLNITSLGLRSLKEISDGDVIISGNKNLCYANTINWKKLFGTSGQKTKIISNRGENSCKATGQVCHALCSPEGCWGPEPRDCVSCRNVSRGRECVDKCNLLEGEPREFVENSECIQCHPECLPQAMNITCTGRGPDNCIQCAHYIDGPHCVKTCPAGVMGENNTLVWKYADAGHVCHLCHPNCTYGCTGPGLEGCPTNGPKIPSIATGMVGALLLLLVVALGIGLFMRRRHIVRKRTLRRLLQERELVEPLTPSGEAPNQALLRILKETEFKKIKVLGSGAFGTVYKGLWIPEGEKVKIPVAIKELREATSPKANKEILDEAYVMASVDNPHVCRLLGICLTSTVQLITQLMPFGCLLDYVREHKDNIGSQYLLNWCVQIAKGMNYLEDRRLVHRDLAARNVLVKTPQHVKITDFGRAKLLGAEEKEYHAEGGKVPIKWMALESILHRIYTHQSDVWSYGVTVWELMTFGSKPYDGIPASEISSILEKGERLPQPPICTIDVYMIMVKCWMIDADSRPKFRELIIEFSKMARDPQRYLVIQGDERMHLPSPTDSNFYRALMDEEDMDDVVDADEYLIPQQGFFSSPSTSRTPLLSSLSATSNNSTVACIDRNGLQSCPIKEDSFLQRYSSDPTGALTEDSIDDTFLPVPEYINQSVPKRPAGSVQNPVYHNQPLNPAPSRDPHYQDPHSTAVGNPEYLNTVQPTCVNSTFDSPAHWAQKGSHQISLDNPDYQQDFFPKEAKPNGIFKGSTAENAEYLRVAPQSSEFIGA

[5] = Toxicity in BALB/c nude mouse xenografted with human NCI-H1975 cells assessed as changes in body weight at 60 mg/kg, iv administered 5 days a week for 3 weeks; assay type: organism-based; details: in vivo, 504 h
Method in brief: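 Female BALB/c nude mice aged 4-6 weeks, H1975 cells (3 × 10^6 in 0.1 ml RPMI-1640) implanted subcutaneously in the right flank. At day 12, tumors ~150 mm3, mice grouped n=6. […] Test agent in 5% ethanol/5% DMSO/10% Cremophor EL/80% saline at 60 mg/kg i.v. five times weekly. Vehicle group received i.v. vehicle. Tumor and body weight recorded daily by caliper; TV = width² × length × 0.5. Mean ± SD, Student's t-test.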

NCI-H1975 = assay: Antiproliferative activity against human NCI-H1975 cells harboring EGFR L858R/T790M double mutant assessed as inhibition of cell growth; assay type: functional

Epidermal growth factor receptor (Homo sapiens, UniProt P00533, L861Q), sequence (P00533 25-1210 L861Q limits assumed): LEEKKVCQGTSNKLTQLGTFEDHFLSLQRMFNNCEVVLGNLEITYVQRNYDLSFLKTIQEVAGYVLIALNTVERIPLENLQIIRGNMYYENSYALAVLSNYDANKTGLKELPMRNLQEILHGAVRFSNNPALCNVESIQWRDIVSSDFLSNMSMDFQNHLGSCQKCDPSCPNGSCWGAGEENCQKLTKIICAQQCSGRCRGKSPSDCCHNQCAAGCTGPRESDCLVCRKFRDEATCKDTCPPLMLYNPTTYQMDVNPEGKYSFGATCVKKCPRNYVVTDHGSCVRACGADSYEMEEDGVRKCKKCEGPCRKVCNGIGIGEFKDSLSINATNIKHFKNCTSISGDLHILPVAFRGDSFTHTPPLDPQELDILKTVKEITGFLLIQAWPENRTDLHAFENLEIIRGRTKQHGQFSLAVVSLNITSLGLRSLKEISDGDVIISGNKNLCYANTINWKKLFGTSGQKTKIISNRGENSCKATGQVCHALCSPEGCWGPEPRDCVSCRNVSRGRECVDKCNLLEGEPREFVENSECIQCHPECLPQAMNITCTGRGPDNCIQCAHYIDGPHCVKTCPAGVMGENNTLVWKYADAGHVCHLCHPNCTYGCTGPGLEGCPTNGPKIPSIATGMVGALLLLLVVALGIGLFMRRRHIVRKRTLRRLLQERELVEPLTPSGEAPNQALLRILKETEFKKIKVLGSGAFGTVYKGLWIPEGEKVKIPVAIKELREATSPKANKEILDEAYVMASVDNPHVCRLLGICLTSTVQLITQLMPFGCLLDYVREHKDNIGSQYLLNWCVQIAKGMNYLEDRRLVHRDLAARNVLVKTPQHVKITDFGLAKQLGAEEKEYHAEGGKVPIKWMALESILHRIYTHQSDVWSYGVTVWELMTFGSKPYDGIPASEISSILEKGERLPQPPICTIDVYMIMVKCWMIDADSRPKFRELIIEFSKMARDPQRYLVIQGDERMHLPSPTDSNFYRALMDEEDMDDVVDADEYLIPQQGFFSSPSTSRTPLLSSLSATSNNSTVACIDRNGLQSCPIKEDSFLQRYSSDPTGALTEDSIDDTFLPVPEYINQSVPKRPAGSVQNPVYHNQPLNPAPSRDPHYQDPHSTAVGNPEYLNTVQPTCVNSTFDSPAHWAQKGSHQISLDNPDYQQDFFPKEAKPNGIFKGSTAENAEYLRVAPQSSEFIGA

Row | Compound | IC50 [1] | IC50 [2] | GI50 (MCF7) | GI50 (Huh-7) | IC50 [3] | GI50 (K562) | IC50 [4] | Activity [5] | GI50 (NCI-H1975)
1 | C#Cc1cccc(Nc2ncnc3cc(OC)c(OCCCCCN/C(=N\C#N)Nc4cccnc4)cc23)c1 | 0.46 nM | 228 nM | 0.98 nM | 62.9 nM | 0.52 nM | 175 nM | 0.41 nM |  | 
2 | C#Cc1cccc(Nc2ncnc3cc(OC)c(OCCCCCN/C(=N\C#N)Nc4ccncc4)cc23)c1 | 0.26 nM | 153 nM | 0.1 nM | 1.64 nM | 0.23 nM | 38 nM | 0.26 nM | Non-Toxic | 78.3 nM
3 | C#Cc1cccc(Nc2ncnc3cc(OC)c(OCCCCCCN/C(=N\C#N)Nc4cccnc4)cc23)c1 | 0.38 nM | 326 nM | 0.16 nM |  | 0.32 nM | 24.6 nM | 0.38 nM |  | 
4 | C#Cc1cccc(Nc2ncnc3cc(OC)c(OCCCCCCCN/C(=N\C#N)Nc4cccnc4)cc23)c1 | 0.49 nM | 448 nM | 0.63 nM | 9.94 nM | 0.538 nM | 42.1 nM | 0.48 nM |  | 
5 | CC(=O)O[C@H]1C(=O)[C@@]2(C)[C@H]([C@H](OC(=O)c3ccccc3)[C@]3(O)C[C@H](OC(=O)[C@H](O)[C@@H](NC(=O)c4ccccc4)c4ccccc4)C(C)=C1C3(C)C)[C@]1(OC(C)=O)CO[C@@H]1C[C@@H]2O [PACLITAXEL] |  |  | 4.85 nM | 7.41 nM |  | 2.76 nM |  |  | 
6 | C#Cc1cccc(Nc2ncnc3cc(OC)c(OCCCCCCCN/C(=N\C#N)Nc4ccncc4)cc23)c1 | 0.55 nM | 581 nM | 0.21 nM | 1.81 nM | 0.473 nM | 50.9 nM | 0.46 nM |  | 
7 | C#Cc1cccc(Nc2ncnc3cc(OC)c(OCCCCCCN/C(=N\C#N)Nc4ccncc4)cc23)c1 | 0.36 nM | 323 nM | 0.15 nM | 1.87 nM | 0.35 nM | 7.47 nM | 0.32 nM |  | 
